Screening data as filed in PubChem.
Shown are actives, neighbours in structure and some others; about 4.8% of the full set was active somewhere.
Beta apoptosis – inhibitors of cytokine-induced beta cell apoptosis, primary screen, luminescence. INS-1E cytokine-induced death, ATP luminescence, 48 h; percent of positive-control rescue, neutral wells zero. protection from apoptosis, % (concentration not given with the values). actives 0.8% (n = 300,000). AID 435005, 2010;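 active means Every replicate reaches about 75%, or at least half do and their mean reaches it too, limit read from the data; inconclusive means At least half of replicates reach the limit but their mean does not; inactive means Under half of replicates reach the limit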;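 further: 0% = cytokine-treated negative control wells and 100% = positive control rescue; higher means more ATP so stronger rescue from cytokine killing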
Mdm2 MdmX PPI – inhibitors of human Mdm2-MdmX association, primary screen, cell-based, luminescence, split luciferase, SaOS-2, uHTS. Protein Mdm4 (Homo sapiens) + E3 ubiquitin-protein ligase Mdm2 (Homo sapiens), …. SaOS-2 split-luciferase Mdm2/MdmX complementation. inhibition, % at 8 µM. actives 3% (n = 330,000). AID 485346, 2010;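 active means inhibition of at least 50% at 8 µM in the primary screen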
Target sequence (O15151 whole entry, looked up): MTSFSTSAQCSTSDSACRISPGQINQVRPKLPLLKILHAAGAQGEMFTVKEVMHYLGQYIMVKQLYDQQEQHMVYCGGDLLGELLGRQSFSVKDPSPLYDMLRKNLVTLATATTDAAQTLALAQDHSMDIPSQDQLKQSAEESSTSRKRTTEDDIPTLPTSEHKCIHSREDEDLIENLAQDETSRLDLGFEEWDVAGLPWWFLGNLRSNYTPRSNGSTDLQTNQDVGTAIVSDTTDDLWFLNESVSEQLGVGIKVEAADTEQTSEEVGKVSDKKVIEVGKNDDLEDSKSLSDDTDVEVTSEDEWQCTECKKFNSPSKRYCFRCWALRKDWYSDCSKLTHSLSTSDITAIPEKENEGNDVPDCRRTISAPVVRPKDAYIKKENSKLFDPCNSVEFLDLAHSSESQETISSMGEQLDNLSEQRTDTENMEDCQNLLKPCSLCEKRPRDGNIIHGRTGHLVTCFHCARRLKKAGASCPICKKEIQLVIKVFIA
Target sequence (Q00987 whole entry, looked up): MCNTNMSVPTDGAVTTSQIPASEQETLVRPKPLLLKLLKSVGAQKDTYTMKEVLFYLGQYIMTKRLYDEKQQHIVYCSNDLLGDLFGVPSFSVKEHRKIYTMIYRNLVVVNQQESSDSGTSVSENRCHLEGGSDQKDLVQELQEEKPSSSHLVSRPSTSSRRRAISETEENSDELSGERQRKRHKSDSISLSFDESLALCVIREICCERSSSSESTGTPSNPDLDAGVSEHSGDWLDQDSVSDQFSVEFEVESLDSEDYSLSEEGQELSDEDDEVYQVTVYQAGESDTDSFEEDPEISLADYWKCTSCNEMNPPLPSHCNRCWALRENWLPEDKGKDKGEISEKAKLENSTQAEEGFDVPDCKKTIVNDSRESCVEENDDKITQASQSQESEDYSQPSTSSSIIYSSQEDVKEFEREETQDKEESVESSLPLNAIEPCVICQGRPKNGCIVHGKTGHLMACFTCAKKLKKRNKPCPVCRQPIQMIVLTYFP
SKKanGAS inh – S. pyogenes SKKanGAS growth inhibitors in kanamycin, primary screen, streptokinase expression inhibitor project, SKKanGAS strain, BacTiter-Glo luminescence. 6 h. inhibition, % at 7.5 µM. actives 1.3% (n = 300,000);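 active means mean replicate score, as percent of positive control median, at least 50; inconclusive means mean below 50 but one replicate at or above 50; inactive means mean and every replicate below 50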;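 further: strain carries kanamycin resistance gene driven by streptokinase promoter and grows in 40 µg/ml kanamycin; loss of luminescence reflects streptokinase promoter inhibition or plain growth inhibition; 0% = median of DMSO wells and 100% = positive control at its reference dose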
UPR CHOP act – activators of apoptotic CHOP UPR arm, primary screen, cell-based, CHO-CHOP luciferase reporter, luminescence, uHTS; AID 449763, 2010; activation, % at 10 µM; actives 0.34% (n = 330,000); UPR activation; percent of tunicamycin response over DMSO baseline;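 active means at 10 µM dose, activation of 40% or more, normalized to positive control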;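 further: 100% = tunicamycin at 10 µg/mL and 0% = DMSO alone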
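Evaluation: % reporter activation, DMSO baseline versus tunicamycin full activation; System: CHO-CHOP luciferase reporter cell line; Input: 500 cells/well; Incubation: 6 h compound treatment, 37 °C; Measured by: Steady-Glo luciferase luminescence; Dosing: one dose, 10 µM in 0.5% DMSO; Buffer or medium: F12 medium, 10% FBS; Benchmarks: positive tunicamycin 10 µg/mL, negative DMSO alone.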
XBP1 UPR activ – activators of adaptive XBP1 UPR arm, primary screen, cell-based, CHO-XBP1 luciferase reporter, luminescence, uHTS; actives 0.33% (n = 330,000); AID 463104, 2010; activation, % at 20 µM; IRE1-XBP1 UPR activation; percent of tunicamycin response, DMSO as zero;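 active means versus positive control, 20 µM dose yields 30% or more activation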;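 further: 100% = tunicamycin at 10 µg/mL and 0% = DMSO only wells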
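Material: CHO-XBP1 cells stably carrying IRE1-XBP1-driven luciferase reporter | Medium: F12 with 10% serum | Compound dosing: 20 µM single concentration, DMSO 1% | Incubation: Overnight seeding at 37 °C, 6 h compound treatment at 37 °C | Detection: Steady-Glo luminescence read | Read-out basis: % activation of reporter signal versus tunicamycin and DMSO controls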
CSC inhib – cancer stem cell viability inhibitors, primary screen, luminescence; cancer stem cell-like cells viability; inhibition, % at 7.5 µM; AID 2717, 2010; actives 1.1% (n = 300,000); in the data active means inhibition above about 75%; inconclusive means no clear call, values can overlap the other calls; tested in HMLE shEcad cells
Mdm2-MdmX conf – Mdm2-MdmX complex disruptors, retested hits, confirmation, luminescence, single concentration; shares compounds with Mdm2 MdmX PPI; Mdm2-MdmX binding, luminescent assay; inhibition, % at 8 µM; actives 55% (n = 10,000); AID 489028, 2010; in the data active means inhibition above about 40%
FLuc counter – full-length luciferase signal inhibition, confirmation, counter-screen for Mdm2/MdmX interaction inhibitor project, cell-based, single concentration, SaOS-2. shares compounds with Mdm2 MdmX PPI. SaOS-2 full-length luciferase counterscreen, luminescence. inhibition, % at 8 µM. actives 77% (n = 6,200);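 active means mean inhibition at 8 µM reaching about 37%, which flags the compound as non-specific, limit read from the data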;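 further: p53-null SaOS-2 cells with luciferase driven by a doxycycline-inducible promoter; compound on cells about two nights before reading with doxycycline added after day one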
* hit, by the source's call; u = inconclusive; x = no result given.

SMILES | Beta apoptosis | Mdm2 MdmX PPI | SKKanGAS inh | UPR CHOP act | XBP1 UPR activ | CSC inhib | Mdm2-MdmX conf | FLuc counter
Cc1ccc(S(=O)(=O)c2nc(S(=O)(=O)c3ccccc3)sc2N2CCN(C)CC2)cc1 | x | 61* | 0 | 1 | -4 | x | 47* | 24
O=C(CCOc1ccccc1)Nc1ccccc1F | -6 | 19 | -1 | 5 | -1 | -2 | x | x
COC(=O)c1c(NC(=O)Cc2cccs2)sc(C(=O)NC2CCCCC2)c1C | -2 | 55* | 4 | -1 | 17 | -4 | 1 | x
Cc1ccc(C(=O)Nc2ccccc2SCC2CSc3nc4ccccc4c(=O)n32)cc1 (stereo not drawn) | 7 | 70* | 0 | -2 | 1 | 25 | 47* | 55*
N#CCC(=O)N/N=C/c1cn(Cc2ccc(Cl)c(Cl)c2)c2ccccc12 | x | 73* | 18 | -1 | -1 | 10 | 47* | 53*
O=C1COc2ccc(C(=O)CSc3nc4ccccc4c(=O)n3-c3ccc(Cl)c(Cl)c3)cc2N1 | 69 | 98* | 1 | 17 | 29 | -4 | 24 | x
O=C(CCS(=O)(=O)c1cccc2nonc12)Nc1ccc(Br)cc1 | 0 | 18 | 1 | -2 | -1 | -10 | x | x
Cc1nn(Cc2ccc(Cl)cc2Cl)c(C)c1NC(=O)CCl | -9 | 78* | -4 | 4 | 0 | -6 | 92* | 62*
CCNC(=O)C(=O)Nc1ccc2c(c1)N(S(=O)(=O)c1cccs1)CCC2 | -1 | 23 | 46 | -1 | 0 | x | x | x
O=C(c1ccccc1)c1nn(-c2ccc(Cl)cc2)c(=O)cc1C(F)(F)F | 11 | 95* | 2 | 8 | 2 | 108* | 78* | 56*
COc1cc2c(cc1NC(=O)CN1C(=O)NC3(CCc4ccccc43)C1=O)oc1ccccc12 (stereo not drawn) | 9 | 69* | 43 | 13 | 10 | 66 | 13 | x
COc1ccc(/C=C/C(=O)Nc2ccccc2C(=O)O)cc1OC | x | 62* | 14 | -5 | -12 | 15 | 76* | 131*
COc1cc2cc(CN(CCc3ccccc3C)C(=S)NCCCN3CCOCC3)c(=O)[nH]c2cc1OC | 0 | 52* | 3 | 2 | -2 | 2 | 20 | x
COc1ccc(N2CCN(C(=O)Cn3ncc4c([nH]c5ccccc54)c3=O)CC2)cc1 | -2 | 50* | -10 | -1 | -2 | 8 | 16 | x
Cc1ccc(Cn2nc3c4cc(F)ccc4n(Cc4ccc(F)cc4)cc-3c2=O)cc1 | x | 4 | -1 | 2 | -1 | x | x | x
COc1ccccc1CN1CCC(CNS(=O)(=O)c2cc(-c3cc(C)no3)ccc2C)CC1 | -10 | 56* | 3 | 1 | -2 | 24 | 44* | 75*
Cc1cccc(NC(=O)c2nc[nH]c2C(=O)NCCCCCCNC(=O)c2[nH]cnc2C(=O)Nc2cccc(C)c2)c1 | -1 | 71* | x | 3 | -1 | 38 | -22 | x
COc1cc(NS(=O)(=O)c2ccc(NC(=S)NC(=O)c3cccs3)cc2)nc(OC)n1 | -2 | 9 | 20 | -1 | -4 | 9 | x | x
COc1cc(/C=C2\SC(=S)N(CCC(=O)N3CCCCC3)C2=O)cc(OC)c1OC | -50 | 68* | 1 | 10 | -4 | x | 43* | 63*
COc1ccc(NC(=O)Nc2cccc([N+](=O)[O-])c2)cc1Cl | 59 | 46 | 1 | 5 | 8 | 41 | x | x
CSc1nnc2c3ccccc3n(CCc3ccccc3)c2n1 | 7 | 82* | 8 | 1 | 1 | 53 | 90* | 42*
O=C1CN(C(=O)COC(=O)c2ccc(Cl)c(S(=O)(=O)N3CCCCC3)c2)c2ccccc2N1 | 3 | 11 | x | 1 | -2 | -1 | x | x
Cc1nc2ccccc2c(=O)n1/N=C/c1cc(Br)ccc1O | 38 | 7 | 25 | 1 | 2 | 1 | x | x
C[C@]12c3[nH]c4ccccc4c3CCN1C(=O)C(CC(=O)NCCN1CCOCC1)C[C@@H]2C(=O)N1CCOCC1 (stereo partly drawn) | -2 | -26 | x | -1 | -1 | -15 | x | x
CCOc1ccc(/C=N/NC(=O)COc2ccccc2-c2ccccc2)cc1 | 3 | 51* | 23 | -1 | -4 | 78* | 44* | 52*
SMILES | Beta apoptosis | Mdm2 MdmX PPI | SKKanGAS inh | UPR CHOP act | XBP1 UPR activ | CSC inhib | Mdm2-MdmX conf | FLuc counter
O=C(NN=Cc1c(F)c(F)c(F)c(F)c1F)c1ccc(NS(=O)(=O)c2cccs2)cc1 | -6 | 53* | x | 0 | -4 | 15 | -16 | x
COc1cc(OC)cc(-c2oc(=O)c3cc(OC)c(OC)cc3c2C#CCCO)c1 | 6 | 26 | x | 11 | -2 | 2 | x | x
COC(=O)c1ccc(C)c(NC(=O)c2c(-c3ccccc3)noc2C)c1 | 6 | -2 | -8 | -2 | 0 | -6 | x | x
C=CCOc1ccc(C2=NOC(C(=O)Nc3ccc4c(c3)OCCO4)C2)cc1OC (stereo not drawn) | 3 | 35 | 12 | -3 | -5 | 0 | x | x
CCN(CC(=O)Nc1ccc(NC(C)=O)cc1)C(=O)CCCSc1nc2ccccc2[nH]1 | -1 | 13 | -11 | -1 | 0 | 4 | x | x
CCCC[n+]1c(-c2ccc(Cl)cc2Cl)csc1Nc1ccccc1 | -2 | 30 | 5 | 3 | 6 | 52 | x | x
CC(C)(C)c1ccccc1NC(=O)CN1C(=O)NC2(CCCCCC2)C1=O | 4 | -4 | x | -1 | -1 | x | x | x
Cc1ccc(CCNC(=O)c2sc3nc4n(c(=O)c3c2C)CCC4)cc1 | 1 | 12 | -5 | 5 | 2 | -14 | x | x
Oc1ccc(Br)cc1CNc1cccc2cccnc12 | 100* | 60* | 55* | 10 | 10 | 52 | 64* | 26
Cc1ccc(C(=O)C2CCN(C(=S)NCCCOC(C)C)CC2)cc1 | x | 14 | -3 | 1 | -4 | -5 | x | x
N[C@@H](Cc1ccc(O)cc1)C(=O)Nc1ccc2ccccc2c1 | -4 | -21 | x | 2 | 4 | 8 | x | x
CCOC(=O)c1ccc(NC(=O)CSc2nc(N3CCOCC3)nc(N3CCOCC3)n2)cc1 | -3 | 74* | 7 | 0 | 6 | 1 | 25 | x
